Laboratory results as given in ChEMBL document CHEMBL1123208, “Quantitative structure-activity relationship of the mutagenicity of substituted N-nitroso-N-benzylmethylamines: possible implications for carcinogenicity” (J Med Chem, 1986).

How the values were obtained:
[1] = Concentration in nmol/plate to induce 50 revertants/plate.; format: ADME
Procedure, shortened: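 Ames plate incorporation, S. typhimurium TA 1535, Aroclor-induced male hamster liver S9; duplicate plates, 10-point range 1–1000 µg/plate; 37 °C, 48 h; revertants counted by hand tally. Potency index: concentration (nmol/plate) inducing 50 revertants/plate, taken from linear portion of dose–response curve.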

Salmonella typhimurium [2] = assay: Mutagenicity against Salmonella tester strain TA 1535 without hamster S9 mix (3 mg/plate) in cells.; format: functional, Salmonella enterica subsp. enterica serovar Typhimurium
Salmonella typhimurium [3] = assay: compound was tested for mutagenicity against Salmonella tester strain TA 1535 with hamster S9 mix (3 mg/plate) in cells at dose of 500 ug
Salmonella typhimurium [4] = assay: compound was tested for mutagenicity against Salmonella tester strain TA 1535 with out hamster S9 mix (3 mg/plate) in cells at dose of 500 ug
Cricetinae gen. sp. = assay: (§1) compound was tested for mutagenicity against Salmonella tester strain TA 1535 with out hamster S9 mix (3 mg/plate) in cells at dose of 50 ug; format: functional
Procedure, shortened: (§2)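 Plate incorporation assay in S. typhimurium TA 1535 without S9 activation. Compound in Me2SO, 1–1000 µg/plate, duplicate plates, mean revertants/plate; incubated 37 °C for 48 h, colonies hand-counted. Positive if two consecutive doses gave revertants more than twice the concurrent control mean.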

Salmonella typhimurium [5] = assay: compound was tested for mutagenicity against Salmonella tester strain TA 1535 with hamster S9 mix (3 mg/plate) in cells at dose of 1000 ug; format: functional, Salmonella enterica subsp. enterica serovar Typhimurium
Procedure, shortened: as §2, with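 “with Aroclor-induced male hamster liver” for “without”, “(3 mg/plate).” for “activation.”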

Salmonella typhimurium [6] = assay: compound was tested for mutagenicity against Salmonella tester strain TA 1535 with hamster S9 mix (3 mg/plate) in cells at dose of 100 ug; format: functional, Salmonella enterica subsp. enterica serovar Typhimurium
Procedure, shortened: as §2, with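 “with Aroclor-induced male hamster liver” for “without”, “(3 mg/plate).” for “activation.”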

Salmonella typhimurium [7] = assay: compound was tested for mutagenicity against Salmonella tester strain TA 1535 with hamster S9 mix (3 mg/plate) in cells at dose of 10 ug; format: functional, Salmonella enterica subsp. enterica serovar Typhimurium
Procedure, shortened: as §2, with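 “with Aroclor-induced male hamster liver” for “without”, “(3 mg/plate).” for “activation.”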

Salmonella typhimurium [8] = assay: compound was tested for mutagenicity against Salmonella tester strain TA 1535 with hamster S9 mix (3 mg/plate) in cells at dose of 1 ug; format: functional, Salmonella enterica subsp. enterica serovar Typhimurium
Procedure, shortened: as §2, with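 “with Aroclor-induced male hamster liver” for “without”, “(3 mg/plate).” for “activation.”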

Salmonella typhimurium [9] = assay: compound was tested for mutagenicity against Salmonella tester strain TA 1535 with hamster S9 mix (3 mg/plate) in cells at dose of 2.5 ug; format: functional, Salmonella enterica subsp. enterica serovar Typhimurium
Procedure, shortened: as §2, with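 “with Aroclor-induced male hamster liver” for “without”, “(3 mg/plate).” for “activation.”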

Salmonella typhimurium [10] = assay: compound was tested for mutagenicity against Salmonella tester strain TA 1535 with hamster S9 mix (3 mg/plate) in cells at dose of 250 ug; format: functional, Salmonella enterica subsp. enterica serovar Typhimurium
Procedure, shortened: as §2, with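 “with Aroclor-induced male hamster liver” for “without”, “(3 mg/plate).” for “activation.”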

Salmonella typhimurium [11] = assay: compound was tested for mutagenicity against Salmonella tester strain TA 1535 with hamster S9 mix (3 mg/plate) in cells at dose of 25 ug; format: functional, Salmonella enterica subsp. enterica serovar Typhimurium
Procedure, shortened: as §2, with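 “with Aroclor-induced male hamster liver” for “without”, “(3 mg/plate).” for “activation.”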

Salmonella typhimurium [12] = assay: compound was tested for mutagenicity against Salmonella tester strain TA 1535 with hamster S9 mix (3 mg/plate) in cells at dose of 500 ug; format: functional, Salmonella enterica subsp. enterica serovar Typhimurium
Procedure, shortened: as §2, with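 “with Aroclor-induced male hamster liver” for “without”, “(3 mg/plate).” for “activation.”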

Salmonella typhimurium [13] = assay: compound was tested for mutagenicity against Salmonella tester strain TA 1535 with hamster S9 mix (3 mg/plate) in cells at dose of 5 ug; format: functional, Salmonella enterica subsp. enterica serovar Typhimurium
Procedure, shortened: as §2, with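 “with Aroclor-induced male hamster liver” for “without”, “(3 mg/plate).” for “activation.”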

Salmonella typhimurium [14] = assay: compound was tested for mutagenicity against Salmonella tester strain TA 1535 with out hamster S9 mix (3 mg/plate) in cells at dose of 1000 ug; format: functional, Salmonella enterica subsp. enterica serovar Typhimurium; procedure, shortened: as §2
Salmonella typhimurium [15] = assay: compound was tested for mutagenicity against Salmonella tester strain TA 1535 with out hamster S9 mix (3 mg/plate) in cells at dose of 100 ug; format: functional, Salmonella enterica subsp. enterica serovar Typhimurium; procedure, shortened: as §2
Salmonella typhimurium [16] = assay: compound was tested for mutagenicity against Salmonella tester strain TA 1535 with out hamster S9 mix (3 mg/plate) in cells at dose of 10 ug; format: functional, Salmonella enterica subsp. enterica serovar Typhimurium; procedure, shortened: as §2
Salmonella typhimurium [17] = assay: compound was tested for mutagenicity against Salmonella tester strain TA 1535 with hamster S9 mix (3 mg/plate) in cells.; format: functional, Salmonella enterica subsp. enterica serovar Typhimurium
Procedure, shortened: as §2, with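 “with Aroclor-induced male hamster liver” for “without”, “(3 mg/plate).” for “activation.”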

Salmonella typhimurium [18] = assay: compound was tested for mutagenicity against Salmonella tester strain TA 1535 with hamster S9 mix (3 mg/plate) in cells. Activity expressed as no. of cells; format: functional, Salmonella enterica subsp. enterica serovar Typhimurium
Procedure, shortened: as §2, with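 “with Aroclor-induced male hamster liver” for “without”, “(3 mg/plate).” for “activation.”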

Salmonella typhimurium [19] = assay: compound was tested for mutagenicity against Salmonella tester strain TA 1535 with out hamster S9 mix (3 mg/plate) in cells.; format: functional, Salmonella enterica subsp. enterica serovar Typhimurium; procedure, shortened: as §2
Salmonella typhimurium [20] = assay: compound was tested for mutagenicity against Salmonella tester strain TA 1535 with out hamster S9 mix (3 mg/plate) in cells at dose of 1 ug; format: functional, Salmonella enterica subsp. enterica serovar Typhimurium; procedure, shortened: as §2
Salmonella typhimurium [21] = assay: compound was tested for mutagenicity against Salmonella tester strain TA 1535 with out hamster S9 mix (3 mg/plate) in cells at dose of 2.5 ug; format: functional, Salmonella enterica subsp. enterica serovar Typhimurium; procedure, shortened: as §2
Salmonella typhimurium [22] = assay: compound was tested for mutagenicity against Salmonella tester strain TA 1535 with out hamster S9 mix (3 mg/plate) in cells at dose of 250 ug; format: functional, Salmonella enterica subsp. enterica serovar Typhimurium; procedure, shortened: as §2
Salmonella typhimurium [23] = assay: compound was tested for mutagenicity against Salmonella tester strain TA 1535 with out hamster S9 mix (3 mg/plate) in cells at dose of 25 ug; format: functional, Salmonella enterica subsp. enterica serovar Typhimurium; procedure, shortened: as §2
Salmonella typhimurium [24] = assay: compound was tested for mutagenicity against Salmonella tester strain TA 1535 with out hamster S9 mix (3 mg/plate) in cells at dose of 500 ug; format: functional, Salmonella enterica subsp. enterica serovar Typhimurium; procedure, shortened: as §2
Salmonella typhimurium [25] = assay: as §1; format: functional, Salmonella enterica subsp. enterica serovar Typhimurium; procedure, shortened: as §2
Salmonella typhimurium [26] = assay: compound was tested for mutagenicity against Salmonella tester strain TA 1535 with out hamster S9 mix (3 mg/plate) in cells at dose of 5 ug; format: functional, Salmonella enterica subsp. enterica serovar Typhimurium; procedure, shortened: as §2
Salmonella typhimurium [27] = assay: compound was tested for mutagenicity against Salmonella tester strain TA 1535 with hamster S9 mix (3 mg/plate) in cells at dose of 50 ug; format: functional, Salmonella enterica subsp. enterica serovar Typhimurium
Procedure, shortened: as §2, with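 “with Aroclor-induced male hamster liver” for “without”, “(3 mg/plate).” for “activation.”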

Structure (SMILES): CN(Cc1ccc(C#N)cc1)N=O
- Log 1/C [1]: -2.78
- Activity (Salmonella typhimurium [2]): 15
- No. of revertants per plate (Salmonella typhimurium [3]): 180
- No. of revertants per plate (Salmonella typhimurium [4]): 12

Structure (SMILES): CN(Cc1ccc([N+](=O)[O-])cc1)N=O
- Log 1/C [1]: -2.202
- Activity (Salmonella typhimurium [2]): 19
- No. of revertants per plate (Salmonella typhimurium [3]): 176
- No. of revertants per plate (Salmonella typhimurium [4]): 23

Structure (SMILES): CN(Cc1ccc(C(=O)O)cc1)N=O
- Activity (Salmonella typhimurium [2]): 13
- No. of revertants per plate (Salmonella typhimurium [3]): 15
- No. of revertants per plate (Salmonella typhimurium [4]): 21

Structure (SMILES): CN(Cc1ccccc1)N=O
- Log 1/C [1]: -3.416
- No. of revertants per plate (Cricetinae gen. sp.): 14
- Activity (Salmonella typhimurium [2]): 19
- No. of revertants per plate (Salmonella typhimurium [3]): 60
- No. of revertants per plate (Salmonella typhimurium [4]): 17

Structure (SMILES): COc1ccc(CN(C)N=O)cc1
- Activity (Salmonella typhimurium [2]): 12
- No. of revertants per plate (Salmonella typhimurium [3]): 24
- No. of revertants per plate (Salmonella typhimurium [4]): 15

Structure (SMILES): CN(Cc1ccc(F)cc1)N=O
- Log 1/C [1]: -2.969
- Activity (Salmonella typhimurium [2]): 15
- No. of revertants per plate (Salmonella typhimurium [5]): 126
- No. of revertants per plate (Salmonella typhimurium [6]): 71
- No. of revertants per plate (Salmonella typhimurium [7]): 22
- No. of revertants per plate (Salmonella typhimurium [8]): 15
- No. of revertants per plate (Salmonella typhimurium [9]): 15
- No. of revertants per plate (Salmonella typhimurium [10]): 71
- No. of revertants per plate (Salmonella typhimurium [11]): 27
- No. of revertants per plate (Salmonella typhimurium [12]): 94
- No. of revertants per plate (Salmonella typhimurium [13]): 21
- No. of revertants per plate (Salmonella typhimurium [14]): 15
- No. of revertants per plate (Salmonella typhimurium [15]): 22
- No. of revertants per plate (Salmonella typhimurium [16]): 17
- Activity (Salmonella typhimurium [17]): 24
- Activity (Salmonella typhimurium [18]): 19
- Activity (Salmonella typhimurium [19]): 8
- No. of revertants per plate (Salmonella typhimurium [20]): 18
- No. of revertants per plate (Salmonella typhimurium [21]): 8
- No. of revertants per plate (Salmonella typhimurium [22]): 11
- No. of revertants per plate (Salmonella typhimurium [23]): 20
- No. of revertants per plate (Salmonella typhimurium [24]): 19
- No. of revertants per plate (Salmonella typhimurium [25]): 16
- No. of revertants per plate (Salmonella typhimurium [26]): 21
- No. of revertants per plate (Salmonella typhimurium [27]): 39

Structure (SMILES): CN(Cc1ccc(Cl)cc1)N=O
- Log 1/C [1]: -1.933
- Activity (Salmonella typhimurium [2]): 22
- No. of revertants per plate (Salmonella typhimurium [5]): 192
- No. of revertants per plate (Salmonella typhimurium [6]): 136
- No. of revertants per plate (Salmonella typhimurium [7]): 24
- No. of revertants per plate (Salmonella typhimurium [8]): 18
- No. of revertants per plate (Salmonella typhimurium [9]): 19
- No. of revertants per plate (Salmonella typhimurium [10]): 221
- No. of revertants per plate (Salmonella typhimurium [11]): 42
- No. of revertants per plate (Salmonella typhimurium [12]): 166
- No. of revertants per plate (Salmonella typhimurium [13]): 21
- No. of revertants per plate (Salmonella typhimurium [14]): 17
- No. of revertants per plate (Salmonella typhimurium [15]): 19
- No. of revertants per plate (Salmonella typhimurium [16]): 18
- Activity (Salmonella typhimurium [17]): 22
- Activity (Salmonella typhimurium [18]): 23
- Activity (Salmonella typhimurium [19]): 19
- No. of revertants per plate (Salmonella typhimurium [20]): 17
- No. of revertants per plate (Salmonella typhimurium [21]): 16
- No. of revertants per plate (Salmonella typhimurium [22]): 19
- No. of revertants per plate (Salmonella typhimurium [23]): 21
- No. of revertants per plate (Salmonella typhimurium [24]): 24
- No. of revertants per plate (Salmonella typhimurium [25]): 19
- No. of revertants per plate (Salmonella typhimurium [26]): 14
- No. of revertants per plate (Salmonella typhimurium [27]): 77

Structure (SMILES): CN(Cc1cccc(C#N)c1)N=O
- Log 1/C [1]: -2.139
- Activity (Salmonella typhimurium [2]): 14
- No. of revertants per plate (Salmonella typhimurium [3]): 185
- No. of revertants per plate (Salmonella typhimurium [4]): 3053
